Screening data: PubChem, Broad Institute
SR-BI DiI-HDL act: activators of SR-BI mediated DiI-HDL uptake, primary screen, ldlA[mSR-BI] CHO cells, DiI fluorescence. AID 504775, 2011. activation, % at 12.5 µM. actives 0.096% (n = 320,000). 3 h; 100 = double the neutral-control signal;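 active = mean replicate activation of at least 60% and every replicate at or above 60%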;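 note: 0% = median plate neutral-control signal and 100% = twice that signal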
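System: LDL receptor-deficient CHO ldlA cells overexpressing murine SR-BI | Timing: 3 h uptake period with compound, 37 °C | Medium: HEPES-buffered (25 mM, pH 7.4) F12 plus 0.5% BSA | Dosing: Single-point compound dose | Signal: Bottom-read fluorescence, 550/595 nm | Read-out: Retained DiI signal reflecting DiI-HDL uptake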
dFosB act-1: activators of delta FosB homodimer, primary screen, biochemical, fluorescence polarization, TAMRA-CDK5 oligo, single point | purified delta FosB; percent of positive-control signal above neutral wells | activation, % at 25 µM | actives 0.99% (n = 340,000) | AID 493131, 2011;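 active = mean activation above about 17%, with every replicate also reaching it, limit read from the data, passing the limit was not always enough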
CDK5 p35 inh: inhibitors of human CDK5/p35 kinase, primary screen, biochemical, single concentration | Cyclin-dependent kinase 5 (Homo sapiens) + Cyclin-dependent kinase 5 activator 1 (Homo … | Recombinant CDK5/p35, ADP-Glo luminescence, 60 min | inhibition, % at 10 µM | actives 0.01% (n = 330,000) | AID 488839, 2010;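 active = highest replicate inhibition of at least 50% and at least 75% of replicates reaching 50%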;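 note: plate controls were DMSO neutral control for no effect and GW8510 at 10 µM for full effect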
NSD2 inh: NSD2 histone methyltransferase inhibitors, primary screen, biochemical, AlphaScreen, single concentration, set 2; NSD2 peptide methylation, 120 min; inhibition, % at 12.5 µM; actives 0.54% (n = 310,000)
Target sequence (O96028 whole entry, looked up): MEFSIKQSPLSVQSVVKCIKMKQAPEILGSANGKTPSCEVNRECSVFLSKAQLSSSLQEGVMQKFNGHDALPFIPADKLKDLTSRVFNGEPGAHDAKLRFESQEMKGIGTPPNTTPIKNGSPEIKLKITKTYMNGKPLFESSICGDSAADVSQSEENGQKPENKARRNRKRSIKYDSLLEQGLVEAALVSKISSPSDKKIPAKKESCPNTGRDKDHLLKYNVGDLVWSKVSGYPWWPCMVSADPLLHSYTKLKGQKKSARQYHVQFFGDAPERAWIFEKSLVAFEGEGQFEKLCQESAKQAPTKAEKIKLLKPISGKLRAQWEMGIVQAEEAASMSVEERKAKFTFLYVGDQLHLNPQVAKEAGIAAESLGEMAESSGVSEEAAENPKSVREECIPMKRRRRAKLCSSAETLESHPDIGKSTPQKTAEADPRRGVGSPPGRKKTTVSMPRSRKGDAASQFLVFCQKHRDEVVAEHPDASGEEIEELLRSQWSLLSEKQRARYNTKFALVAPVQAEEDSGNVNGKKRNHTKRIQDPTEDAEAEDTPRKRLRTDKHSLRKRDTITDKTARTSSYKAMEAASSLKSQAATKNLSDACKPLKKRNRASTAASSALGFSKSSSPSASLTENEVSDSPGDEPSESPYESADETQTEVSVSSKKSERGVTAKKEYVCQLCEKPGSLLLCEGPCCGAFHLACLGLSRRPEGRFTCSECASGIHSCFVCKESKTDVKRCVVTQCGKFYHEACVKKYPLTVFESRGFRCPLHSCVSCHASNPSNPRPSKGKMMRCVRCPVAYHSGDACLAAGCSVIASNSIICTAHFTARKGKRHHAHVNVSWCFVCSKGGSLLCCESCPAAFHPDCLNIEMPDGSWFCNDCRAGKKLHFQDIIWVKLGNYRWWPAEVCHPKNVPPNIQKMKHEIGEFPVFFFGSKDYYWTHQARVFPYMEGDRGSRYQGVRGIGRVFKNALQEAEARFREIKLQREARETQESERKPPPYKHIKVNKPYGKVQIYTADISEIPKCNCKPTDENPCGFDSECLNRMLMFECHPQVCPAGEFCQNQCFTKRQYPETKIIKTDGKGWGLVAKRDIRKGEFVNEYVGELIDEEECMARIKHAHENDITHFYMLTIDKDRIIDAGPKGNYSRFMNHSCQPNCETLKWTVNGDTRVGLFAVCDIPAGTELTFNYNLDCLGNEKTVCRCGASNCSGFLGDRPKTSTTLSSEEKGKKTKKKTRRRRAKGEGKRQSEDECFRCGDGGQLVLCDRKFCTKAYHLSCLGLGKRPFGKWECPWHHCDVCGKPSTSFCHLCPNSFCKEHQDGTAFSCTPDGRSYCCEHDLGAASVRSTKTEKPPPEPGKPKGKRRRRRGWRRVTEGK
SR-BI DiI inh: inhibitors of SR-BI mediated HDL lipid uptake, primary screen, ldlA[mSR-BI] cells, fluorescence, single point. ldlA[mSR-BI] CHO cells, DiI-HDL uptake fluorescence, 3 h. actives 0.96% (n = 320,000). inhibition, % at 12.5 µM;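 active = mean replicate inhibition of at least 70% and a set share of replicates each scoring 70 or more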;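 note: 0% = median of neutral control wells and 100% = median of positive control wells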
Dyrk1A ADPGlo: rat Dyrk1A kinase inhibitors, primary screen, biochemical, single point, plate reader; Dual specificity tyrosine-phosphorylation-regulated kinase 1A (Rattus norvegicus), Q63470; ADP-Glo luminescence, NFATc1 peptide; inhibition, % at 12.5 µM; actives 0.43% (n = 310,000);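 note: plate controls were vehicle with enzyme for no effect and no enzyme for full effect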
dFosB act-2: activators of mouse delta FosB DNA binding, confirmation, biochemical, fluorescence polarization, TAMRA-CDK5 oligo, cherry-picked samples. AID 588690, 2011. activation, % at 24.9 µM. purified delta FosB; normalised: neutral wells 0, positive control 100. 2,400 tested, under 10 active. shares compounds with dFosB act-1;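 active = highest replicate activation at or above 34% and every replicate reaching that threshold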;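 note: higher polarization means more probe DNA bound by delta FosB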
* = called active by the depositor. Shown are actives, neighbours in structure and some others; about 2.5% of the full set was active somewhere. Cut-off read from the data, not from the text of the source, unless noted: active = inhibition above about 50%; inactive = the rest.

What do the screens show for `Cc1cc(N2CCN(c3nc(-c4ccc([N+](=O)[O-])cc4)cs3)CC2)c2ccccc2n1`?
SR-BI DiI-HDL act: -48.0; dFosB act-1: 26.3*; CDK5 p35 inh: -2.1; NSD2 inh: 1.0; SR-BI DiI inh: 48.0; Dyrk1A ADPGlo: 0.2; dFosB act-2: -1.7

How did CC(C)C[C@H](NC1(C(=O)NC2CCCCC2)CCOCC1)C(=O)NCC(c1ccccc1)c1ccccc1 do in these assays?
NSD2 inh: 1.3

What do the screens show for `CCc1nc2ccc(C(=O)NC3CCN(Cc4ccccc4)CC3)cn2c1N(C)Cc1ccc(N(C)C)cc1`?
NSD2 inh: -2.4

What do the screens show for `CCOC(=O)c1cnc(SCc2nc(N)nc(Nc3ccccc3)n2)nc1N`?
SR-BI DiI-HDL act: -24.0; dFosB act-1: 34.5*; CDK5 p35 inh: 0.0; NSD2 inh: 5.2; SR-BI DiI inh: 24.0; Dyrk1A ADPGlo: -2.4; dFosB act-2: -0.9

How did CN(CC(=O)Nc1ccc(F)c(F)c1F)C(=O)C1(c2ccccc2)CC1 do in these assays?
NSD2 inh: 3.8

How did COc1ccc(NC(=O)COC(=O)c2ccc3c(c2)OCCO3)cc1OC do in these assays?
SR-BI DiI-HDL act: 8.1; dFosB act-1: 48.2*; CDK5 p35 inh: -0.7; NSD2 inh: -0.6; SR-BI DiI inh: -8.1; dFosB act-2: 2.4

Results for Cc1ccc(Cl)cc1Nc1nc(-c2sc(NC(=O)c3ccco3)nc2C)cs1 ?
SR-BI DiI-HDL act: -72.8; dFosB act-1: 6.5; CDK5 p35 inh: -4.9; SR-BI DiI inh: inconclusive; Dyrk1A ADPGlo: 13.3

Results for CCN(CC)c1nc(NN)nc(Nc2ccc(C)c(Cl)c2)n1 ?
SR-BI DiI-HDL act: -7.9; dFosB act-1: 41.6*; CDK5 p35 inh: -0.6; NSD2 inh: -1.2; SR-BI DiI inh: 7.9; Dyrk1A ADPGlo: -2.3; dFosB act-2: inconclusive

How did CC(C)c1ccc(OC(=O)c2ccc3c(=O)n4c(nc3c2)CCC4)cc1 do in these assays?
SR-BI DiI-HDL act: -2.6; dFosB act-1: -11.6; CDK5 p35 inh: 0.5; NSD2 inh: 22.6; SR-BI DiI inh: 2.6; Dyrk1A ADPGlo: 7.1

Results for CC(C)(OC(=O)c1ccc(C#N)cc1)c1cc2ccccc2c(=O)o1 ?
SR-BI DiI-HDL act: 0.5; dFosB act-1: -1.1; CDK5 p35 inh: -0.2; SR-BI DiI inh: -0.5; Dyrk1A ADPGlo: 2.5

How did O=c1c(-c2ccc(O)cc2)coc2cc(OC3OC(CO)C(O)C(O)C3O)cc(O)c12 (stereo unspecified) do in these assays?
SR-BI DiI-HDL act: -1.2; dFosB act-1: -2.7; CDK5 p35 inh: 1.8; SR-BI DiI inh: 1.2; Dyrk1A ADPGlo: -10.9

How did CN(C)S(=O)(=O)c1cccc(NC(=O)C2CCN(S(=O)(=O)c3cccs3)CC2)c1 do in these assays?
SR-BI DiI-HDL act: -4.0; dFosB act-1: -12.4; CDK5 p35 inh: -0.4; NSD2 inh: -3.1; SR-BI DiI inh: 4.0; Dyrk1A ADPGlo: -1.0

What do the screens show for `COc1ccc(Cl)cc1NC(=O)Cn1nnc(C(=O)NCCc2ccc(OC)c(OC)c2)c1N`?
SR-BI DiI-HDL act: -68.9; dFosB act-1: 38.3*; CDK5 p35 inh: 0.4; NSD2 inh: -1.5; SR-BI DiI inh: 68.9; Dyrk1A ADPGlo: -2.6; dFosB act-2: 5.7

What do the screens show for `O=C(Cn1ccnc1[N+](=O)[O-])N(CCO)CCO`?
NSD2 inh: -3.0

How did CC1CN(C2CCN(S(=O)(=O)c3ccc(F)cc3)CC2)CC(C)O1 (stereo unspecified) do in these assays?
SR-BI DiI-HDL act: 5.6; dFosB act-1: -3.0; CDK5 p35 inh: -1.3; NSD2 inh: 1.7; SR-BI DiI inh: -5.6; Dyrk1A ADPGlo: 1.7

Results for COc1ccccc1CSc1nc2c(c(=O)n(C)c(=O)n2C)n1C ?
SR-BI DiI-HDL act: -11.9; dFosB act-1: -1.9; CDK5 p35 inh: 0.3; NSD2 inh: -0.7; SR-BI DiI inh: 11.9; Dyrk1A ADPGlo: -5.3

What do the screens show for `O=C1c2cccc3cccc(c23)C(=O)N1CCCN1CCN(c2ccc(F)cc2)CC1`?
dFosB act-1: 46.2*; CDK5 p35 inh: -0.1; Dyrk1A ADPGlo: -2.7; dFosB act-2: 0.3

Results for O=C(CNC(=O)c1ccc(Br)o1)Nc1cccc(-c2cnc3ccccc3n2)c1 ?
SR-BI DiI-HDL act: -24.0; dFosB act-1: 19.5*; CDK5 p35 inh: -0.3; NSD2 inh: -2.0; SR-BI DiI inh: 24.0; Dyrk1A ADPGlo: 3.5; dFosB act-2: 6.2

What do the screens show for `COc1cccc(-c2nnc(NC(=O)c3cccs3)s2)c1`?
SR-BI DiI-HDL act: -10.1; dFosB act-1: 34.5*; CDK5 p35 inh: -1.1; NSD2 inh: 4.2; SR-BI DiI inh: 10.1; Dyrk1A ADPGlo: 0.1; dFosB act-2: 0.9

What do the screens show for `Cc1cccc(-n2nnnc2SCC(=O)c2cc(C)n(Cc3ccco3)c2C)c1`?
SR-BI DiI-HDL act: -0.2; dFosB act-1: 21.4*; CDK5 p35 inh: 0.3; NSD2 inh: 0.5; SR-BI DiI inh: 0.2; Dyrk1A ADPGlo: -1.5; dFosB act-2: 1.3

What do the screens show for `Cc1ccc(NC(=O)CCC(=O)NNC(=O)COc2ccc([N+](=O)[O-])cc2)c(C)c1`?
dFosB act-1: 7.8; CDK5 p35 inh: -1.5; NSD2 inh: -2.5; SR-BI DiI inh: -3.4; Dyrk1A ADPGlo: -2.1

What do the screens show for `CCOC(=O)c1cnc(SCC(=O)Nc2sc(C)c(C)c2C#N)nc1N`?
SR-BI DiI-HDL act: -5.4; dFosB act-1: 45.0*; CDK5 p35 inh: 4.9; NSD2 inh: -0.1; SR-BI DiI inh: 5.4; Dyrk1A ADPGlo: -0.5; dFosB act-2: -1.3

How did Cc1ccc(C(=O)NC2CCCC2)cc1S(=O)(=O)N1CCCCC1 do in these assays?
dFosB act-1: -4.1; CDK5 p35 inh: 0.2; NSD2 inh: -6.5; SR-BI DiI inh: -8.2; Dyrk1A ADPGlo: 0.9

How did COc1cc(S(=O)(=O)Nc2ccc(C)cc2)ccc1N=Cc1c(C)c(C#N)c(=O)n(C)c1O do in these assays?
SR-BI DiI-HDL act: -64.8; dFosB act-1: 127.6*; CDK5 p35 inh: 0.1; SR-BI DiI inh: 64.8; Dyrk1A ADPGlo: 0.0; dFosB act-2: -2.5
